This passage reports inhibition of growth results from ChEMBL document CHEMBL3046951, “Volatile constituents from the leaves of Callicarpa japonica Thunb. and their antibacterial activities” (2004).

Each structure is given as a SMILES string.

Holding throughout (type): functional
The test system of one experiment is Listeria monocytogenes. Briefly: Antimicrobial activity against Listeria monocytogenes ATCC 19111 assessed as growth inhibition rate at 9.84 mg/l after 72 hr by spectrophotometry. To be noted: ATCC 19111, 72 h, read-out: GI. The method, boiled down: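 Pure volatile compounds (>95% purity) tested on Listeria monocytogenes ATCC 19111 in tryptic soy broth at 30 °C. Inoculum: 24 h culture subcultured (0.1 mL into 9.9 mL broth) and grown 18 h. Growth followed by Bioscreen C optical density every 24 h for 72 h against a 10% Tween 80 control.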

A further experiment has as its system Staphylococcus aureus. Briefly: Antimicrobial activity against Staphylococcus aureus ATCC 25923 assessed as growth inhibition rate at 9.84 mg/l after 72 hr by spectrophotometry. To be noted: ATCC 25923, 72 h, read-out: GI.
The next experiment concerns Vibrio parahaemolyticus. The experiment can be described thus: Antimicrobial activity against Vibrio parahaemolyticus ATCC 33844 assessed as growth inhibition rate at 9.84 mg/l after 72 hr by spectrophotometry. The settings on record: ATCC 33844, 72 h, read-out: GI.
The test system of the next experiment is Escherichia coli. Briefly: Antimicrobial activity against Escherichia coli O157:H7 ATCC 43894 assessed as growth inhibition rate at 9.84 mg/l after 72 hr by spectrophotometry. The settings on record: O157:H7 ATCC 43894, 72 h, read-out: GI. The method, boiled down:
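Authentic volatiles (>95% purity; 2,4-heptadienal 90%) tested against 18 h subcultures. Growth media: E. coli O157:H7 and S. aureus in tryptic soy broth at 37 °C; L. monocytogenes in tryptic soy broth at 30 °C; V. parahaemolyticus in tryptic soy broth + 3% NaCl at 37 °C; S. typhimurium in nutrient broth at 30 °C. Bioscreen C OD every 24 h for 72 h versus 10% Tween 80 control.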

The test system of the next experiment is Salmonella typhimurium. Briefly: Antimicrobial activity against Salmonella enterica subsp. enterica serovar Typhimurium ATCC 14028 assessed as growth inhibition rate at 9.84 mg/l after 72 hr by spectrophotometry. To be noted: ATCC 14028, 72 h, read-out: GI.
A further experiment has as its system Bacillus cereus. The experiment can be described thus: Antimicrobial activity against Bacillus cereus ATCC 11778 assessed as growth inhibition rate at 9.84 mg/l after 72 hr by spectrophotometry. To be noted: ATCC 11778, 72 h, read-out: GI. In short, it runs like this: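 Pure volatile compounds (>95% purity) from the leaf extract were tested against B. cereus grown at 30 °C in nutrient broth from an 18 h subculture. Optical density was read in a Bioscreen C every 24 h over 72 h, and activity was compared with a 10% Tween 80 control.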

Take `CCCCCCO` [1-HEXANOL]: the inhibition of growth at 9.84 µg/mL came to 4.2% in the experiment with Listeria monocytogenes; 6.9% in the experiment on Staphylococcus aureus; 27.1% in the experiment on Vibrio parahaemolyticus; 16.9% in the experiment with Escherichia coli; 23.3% with Salmonella typhimurium; 3.6% with Bacillus cereus.
